Measured values reported in ChEMBL document CHEMBL1122958, “Angiotensin converting enzyme inhibitors. (Mercaptoaroyl)amino acids” (J Med Chem, 1985).

Assays:
[1] = molecular target: T1, Angiotensin-converting enzyme (Oryctolagus cuniculus, UniProt P12822); test: In vitro inhibitory activity against Angiotensin I converting enzyme
T1 sequence (P12822 whole entry): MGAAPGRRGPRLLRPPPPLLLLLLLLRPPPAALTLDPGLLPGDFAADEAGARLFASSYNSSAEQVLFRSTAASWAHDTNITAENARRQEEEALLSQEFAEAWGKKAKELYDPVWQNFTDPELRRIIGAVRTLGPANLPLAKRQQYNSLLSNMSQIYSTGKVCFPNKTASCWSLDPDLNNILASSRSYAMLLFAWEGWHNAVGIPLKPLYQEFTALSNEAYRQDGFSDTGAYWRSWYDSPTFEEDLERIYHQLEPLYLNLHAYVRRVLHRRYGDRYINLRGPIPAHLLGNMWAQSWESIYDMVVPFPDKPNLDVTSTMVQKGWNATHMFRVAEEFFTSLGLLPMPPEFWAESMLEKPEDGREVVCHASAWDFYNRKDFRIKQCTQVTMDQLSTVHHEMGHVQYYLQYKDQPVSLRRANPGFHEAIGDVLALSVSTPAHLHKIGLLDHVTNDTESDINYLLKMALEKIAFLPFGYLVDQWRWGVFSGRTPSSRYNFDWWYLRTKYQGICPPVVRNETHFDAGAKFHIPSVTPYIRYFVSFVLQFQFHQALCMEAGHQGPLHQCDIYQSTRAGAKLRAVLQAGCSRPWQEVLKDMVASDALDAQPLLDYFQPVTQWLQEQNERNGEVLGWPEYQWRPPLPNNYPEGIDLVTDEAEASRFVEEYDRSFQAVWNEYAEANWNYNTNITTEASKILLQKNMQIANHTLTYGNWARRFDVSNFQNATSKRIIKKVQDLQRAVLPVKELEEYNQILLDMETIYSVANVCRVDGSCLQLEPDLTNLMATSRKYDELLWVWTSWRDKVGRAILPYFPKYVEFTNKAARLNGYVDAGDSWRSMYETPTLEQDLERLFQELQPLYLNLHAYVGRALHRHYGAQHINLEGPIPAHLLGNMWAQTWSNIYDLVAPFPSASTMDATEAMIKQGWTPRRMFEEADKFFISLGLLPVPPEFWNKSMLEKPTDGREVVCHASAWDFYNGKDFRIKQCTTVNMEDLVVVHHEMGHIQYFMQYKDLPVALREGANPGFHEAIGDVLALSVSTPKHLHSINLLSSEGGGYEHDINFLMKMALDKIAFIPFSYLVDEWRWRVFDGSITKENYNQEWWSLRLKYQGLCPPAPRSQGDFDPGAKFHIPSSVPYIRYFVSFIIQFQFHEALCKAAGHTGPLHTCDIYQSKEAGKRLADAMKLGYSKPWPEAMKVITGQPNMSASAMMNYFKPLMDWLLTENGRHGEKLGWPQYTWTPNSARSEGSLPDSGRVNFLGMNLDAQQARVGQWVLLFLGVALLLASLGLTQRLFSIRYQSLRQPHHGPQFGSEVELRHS
Procedure, shortened: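 Crude ACE from rabbit lung acetone powder, extracted in cold 0.05 M KH2PO4–0.03 M n-octyl-β-D-glucopyranoside pH 8.3, centrifuged 30000g, supernatant dialysed. Assay in 0.1 M KH2PO4–0.3 M NaCl–2% Me2SO, pH 8.3, 37 °C, substrate hippuryl-L-histidyl-L-leucine 2 mM; started by enzyme addition. Activity compared with and without inhibitor (in Me2SO). IC50 from one concentration–response curve per compound.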

[2] = molecular target: T2, Angiotensin-converting enzyme (Rattus norvegicus) (UniProt P47820); test: In vivo percent mean decrease in Angiotensin I converting enzyme inhibitory activity in 2 rats administered perorally at a dose of 10 mg/kg; format: functional, organism-based; design: dose 10 mg/kg
T2 sequence (whole entry): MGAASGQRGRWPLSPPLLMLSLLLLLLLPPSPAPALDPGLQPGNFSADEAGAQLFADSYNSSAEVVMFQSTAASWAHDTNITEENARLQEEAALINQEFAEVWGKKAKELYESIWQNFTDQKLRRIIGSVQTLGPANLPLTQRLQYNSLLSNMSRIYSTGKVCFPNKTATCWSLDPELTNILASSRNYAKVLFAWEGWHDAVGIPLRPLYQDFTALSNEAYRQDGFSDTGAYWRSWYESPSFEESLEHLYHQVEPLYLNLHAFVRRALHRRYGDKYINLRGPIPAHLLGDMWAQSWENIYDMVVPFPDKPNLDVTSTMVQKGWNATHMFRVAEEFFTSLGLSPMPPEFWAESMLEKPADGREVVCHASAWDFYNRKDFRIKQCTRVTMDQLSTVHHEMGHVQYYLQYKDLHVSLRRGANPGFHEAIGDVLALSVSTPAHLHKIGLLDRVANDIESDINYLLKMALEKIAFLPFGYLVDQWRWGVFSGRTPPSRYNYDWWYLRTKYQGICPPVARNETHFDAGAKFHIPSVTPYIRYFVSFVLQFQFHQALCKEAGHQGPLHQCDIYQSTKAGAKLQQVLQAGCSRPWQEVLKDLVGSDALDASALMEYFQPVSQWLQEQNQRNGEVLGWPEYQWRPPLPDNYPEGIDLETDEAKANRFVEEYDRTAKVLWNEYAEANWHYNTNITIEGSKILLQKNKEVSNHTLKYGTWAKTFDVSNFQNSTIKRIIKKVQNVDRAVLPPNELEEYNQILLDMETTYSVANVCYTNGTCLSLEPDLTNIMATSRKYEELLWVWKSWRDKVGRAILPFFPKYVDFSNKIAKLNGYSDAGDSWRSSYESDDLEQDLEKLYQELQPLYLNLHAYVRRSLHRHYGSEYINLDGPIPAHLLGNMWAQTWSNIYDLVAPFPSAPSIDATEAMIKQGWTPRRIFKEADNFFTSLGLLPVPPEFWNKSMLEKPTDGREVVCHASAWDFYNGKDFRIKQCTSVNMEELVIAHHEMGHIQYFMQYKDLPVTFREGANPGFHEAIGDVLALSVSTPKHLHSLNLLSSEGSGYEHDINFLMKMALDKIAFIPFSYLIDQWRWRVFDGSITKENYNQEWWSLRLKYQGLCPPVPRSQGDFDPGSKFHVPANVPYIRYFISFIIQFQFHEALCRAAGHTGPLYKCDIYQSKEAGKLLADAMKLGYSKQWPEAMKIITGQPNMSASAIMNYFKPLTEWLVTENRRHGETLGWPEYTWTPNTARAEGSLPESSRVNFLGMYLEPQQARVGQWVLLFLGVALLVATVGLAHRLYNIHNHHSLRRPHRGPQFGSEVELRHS
Procedure, shortened: (§1)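 Conscious normotensive male rats with aortic and vena caval catheters (implanted ≥6 days before), restrained. Angiotensin I and II, 0.25 μg/kg iv, given at 10-min intervals as pressor challenges. Compound given once, generally orally, suspended in 0.5% gum tragacanth. AI repeated every 10 min for ≥2 h. Max inhibition is % of mean of two predose AI responses. Duration runs from dosing until inhibition falls below 30%. ED50 taken from dose–response plot as dose giving 50% inhibition.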

[3] = molecular target: T2, Angiotensin-converting enzyme (Rattus norvegicus); test: In vivo mean duration for Angiotensin I converting enzyme inhibitory activity in 2 rats administered perorally at a dose of 10 mg/kg; format: functional, organism-based; design: dose 10 mg/kg; procedure, shortened: as §1
[4] = molecular target: T2, Angiotensin-converting enzyme (Rattus norvegicus); test: In vivo mean duration for Angiotensin I converting enzyme inhibitory activity in 2 rats administered perorally at a dose of 1.5 mg/kg; format: functional, organism-based; design: dose 1.5 mg/kg; procedure, shortened: as §1
[5] = molecular target: T2, Angiotensin-converting enzyme (Rattus norvegicus); test: In vivo percent mean decrease in Angiotensin I converting enzyme inhibitory activity in 2 rats administered perorally at a dose of 1.5 mg/kg; format: functional, organism-based; design: dose 1.5 mg/kg; procedure, shortened: as §1
[6] = molecular target: T2, Angiotensin-converting enzyme (Rattus norvegicus); test: In vivo percent mean decrease in Angiotensin I converting enzyme activity in 2 rats administered perorally at a dose of 10 mg/kg; format: functional, organism-based; design: dose 10 mg/kg; procedure, shortened: as §1
[7] = molecular target: T2, Angiotensin-converting enzyme (Rattus norvegicus); test: In vivo percent mean decrease in Angiotensin I converting enzyme inhibitory activity in a rat administered perorally at a dose of 10 mg/kg; format: functional, organism-based; design: dose 10 mg/kg; procedure, shortened: as §1
[8] = molecular target: T2, Angiotensin-converting enzyme (Rattus norvegicus); test: In vivo mean duration for Angiotensin I converting enzyme inhibitory activity in rat administered perorally at a dose of 10 mg/kg; format: functional, organism-based; design: dose 10 mg/kg; procedure, shortened: as §1
[9] = molecular target: T2, Angiotensin-converting enzyme (Rattus norvegicus); test: In vivo for percent mean decrease in Angiotensin I converting enzyme inhibitory activity in 4 rats administered perorally at a dose of 1.5 mg/kg; format: functional, organism-based; design: dose 1.5 mg/kg; procedure, shortened: as §1
[10] = molecular target: T2, Angiotensin-converting enzyme (Rattus norvegicus); test: In vivo percent mean decrease in Angiotensin I converting enzyme inhibitory activity in 5 rats administered perorally at a dose of 10 mg/kg; format: functional, organism-based; design: dose 10 mg/kg; procedure, shortened: as §1
[11] = molecular target: T2, Angiotensin-converting enzyme (Rattus norvegicus); test: In vivo mean duration for Angiotensin I converting enzyme inhibitory activity in 5 rats administered perorally at a dose of 10 mg/kg; format: functional, organism-based; design: dose 10 mg/kg; procedure, shortened: as §1
Rattus norvegicus = test: Effective dose against ACE inhibitory activity in rat in vivo; format: functional; procedure, shortened: as §1

Cc1cccc(C(=O)N(CC(=O)O)C2CCCC2)c1S
IC50 [1]: 4.6 µM | Mean decrease [2]: 77% | Mean duration [3]: 50 min

CCOC(=O)CN(C(=O)c1cc(Cl)cc(Cl)c1OC(C)=O)C1CCCC1
IC50 [1]: 100 µM

CC(C)c1cccc(C(=O)N(CC(=O)O)C2CCCC2)c1S
IC50 [1]: 120 µM | Mean decrease [2]: 23% | Mean duration [3]: 0 min

CC(=O)Sc1ccccc1C(=O)N(CC(=O)O)C1CCCC1
IC50 [1]: 9.1 µM | Mean duration [4]: 0 min | Mean decrease [5]: 25%

CC(=O)Sc1c(F)cccc1C(=O)N(CC(=O)O)C1CCCC1
IC50 [1]: 0.6 µM | Mean decrease [2]: 82% | Mean duration [3]: 90 min

O=C(O)CN(C(=O)c1ccccc1C(=O)O)C1CCCC1
IC50 [1]: 100 µM

O=C(O)CN(C(=O)c1cc(Cl)ccc1S)C1CCCC1
IC50 [1]: 80 µM | Mean duration [3]: 0 min | Mean decrease [6]: 22%

O=C(O)CN(C(=O)c1ccccc1[N+](=O)[O-])C1CCCC1
IC50 [1]: 100 µM | Mean decrease [7]: 25% | Mean duration [8]: 0 min

O=C(O)CN(C(=O)c1cc(Cl)cc(Cl)c1S)C1CCCC1
IC50 [1]: 4.1 µM

O=C(O)CN(C(=O)c1ccccc1S)C1CCCC1
IC50 [1]: 4.8 µM | Mean duration [4]: 35 min | Mean decrease [9]: 34%

O=C(O)CN(C(=O)c1ccc(S)cc1)C1CCCC1
IC50 [1]: 21 µM

COc1cccc(C(=O)N(CC(=O)O)C2CCCC2)c1S
IC50 [1]: 0.38 µM | Mean decrease [10]: 92% | Mean duration [11]: 4 h | ED50 (Rattus norvegicus): 0.8 mg/kg

O=C(O)CN(C(=O)c1cc(Cl)cc(Cl)c1O)C1CCCC1
IC50 [1]: 100 µM

O=C(O)CN(C(=O)c1cccc(S)c1)C1CCCC1
IC50 [1]: 25 µM | Mean decrease [2]: 13% | Mean duration [3]: 0 min

O=C(O)CN(C(=O)c1cccc(Cl)c1S)C1CCCC1
IC50 [1]: 0.28 µM | Mean decrease [10]: 85% | Mean duration [11]: > 4 h | ED50 (Rattus norvegicus): 0.3 mg/kg

CC(=O)Sc1cccc(C(=O)N(CC(=O)O)C2CCCC2)c1
IC50 [1]: 28 µM

O=C(O)CN(C(=O)c1cccc(C(F)(F)F)c1S)C1CCCC1
IC50 [1]: 0.68 µM | Mean decrease [2]: 31% | Mean duration [3]: 20 min

CC(=O)Sc1ccc(C(=O)N(CC(=O)O)C2CCCC2)cc1
IC50 [1]: 21 µM

CC(=O)Sc1c(C)cccc1C(=O)N(CC(=O)O)C1CCCC1
IC50 [1]: 2.2 µM | Mean duration [4]: 20 min | Mean decrease [5]: 35%

O=C(O)CN(C(=O)c1cccc(F)c1S)C1CCCC1
IC50 [1]: 0.55 µM | Mean decrease [2]: 84% | Mean duration [3]: 105 min

CC(C)(C)C(=O)Sc1ccccc1C(=O)N(CC(=O)O)C1CCCC1
Mean duration [4]: 0 min | Mean decrease [5]: 19%
